Assay results published in ChEMBL document CHEMBL1125909, “Synthesis of chiral and achiral pyranenamine derivatives. Potent agents with topical ocular antiallergic activity” (J Med Chem, 1991).

How the values were obtained:
[1] = Compound was evaluated for pyranenamine lipophilicity; format: physicochemical; conditions: octanol/water
Rattus norvegicus [2] = assay: Compound was evaluated for the type-I hypersensitivity in rat POA model after intravenous administration.; format: functional; conditions: read-out: ID50 (the source's name)
Outline: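 Modified Iso method. Rats of 150–200 g were sensitized with three conjunctival injections per eye (bulbar, palpebral, lower) of 50 μL of 1:4-diluted rat IgE anti-ovalbumin antiserum. 24 h later, drug was given IV just before IV challenge with ovalbumin (25 mg/kg) plus Evans blue (12.5 mg/kg in saline). Eyelids and eyeballs were taken at 30 min, extracted in acetone/0.5% sodium sulfate, and read at 620 nm. Result expressed as ID50 (mg/kg).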

Rattus norvegicus [3] = assay: Compound was evaluated for the type-I hypersensitivity in rat POA model at a concentration of 3% administered topically.; format: functional
Outline: (§1)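 Modified Iso passive ocular anaphylaxis in 150–200 g rats. Each eye was sensitized by three conjunctival injections of 50 μL of 1:4-diluted rat IgE anti-ovalbumin antiserum. At 24 h, 10 μL of drug solution was instilled topically 15 min before, just prior to, and 15 min after IV ovalbumin (25 mg/kg) with Evans blue (12.5 mg/kg). At 30 min, eye tissue dye was extracted in acetone/0.5% Na2SO4 and read at 620 nm. Result expressed as % inhibition.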

Rattus norvegicus [4] = assay: Compound was evaluated for the type-I hypersensitivity in rat POA model at a concentration of 5% administered topically.; format: functional; outline: as §1
Rattus norvegicus [5] = assay: Compound was evaluated for the type-I hypersensitivity in rat POA model at a concentration of 1% administered topically.; format: functional; outline: as §1
Rattus norvegicus [6] = assay: Compound was evaluated for the type-I hypersensitivity in rat POA model at a concentration of 10% administered topically.; format: functional; outline: as §1
Rattus norvegicus [7] = assay: Compound was evaluated for the type-I hypersensitivity in rat POA model at a concentration of 4% administered topically.; format: functional
Outline: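 Modified Iso method. Rats (150–200 g) sensitized with three 50 µL injections per eye (bulbar conjunctiva, palpebral, lower conjunctiva) of 1:4-diluted rat IgE anti-ovalbumin antisera. After 24 h, iv challenge with ovalbumin 25 mg/kg plus Evans blue 12.5 mg/kg. Drug (10 µL) instilled 15 min before, just before and 15 min after challenge. Killed at 30 min; eyelids and eyeballs extracted in acetone/0.5% sodium sulfate; read at 620 nm; % inhibition.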

logP [1] | Compound | ED50 (Rattus norvegicus [2]) [mg/kg] | Inhibition (Rattus norvegicus [3]) [%] | Inhibition (Rattus norvegicus [4]) [%] | Inhibition (Rattus norvegicus [5]) [%] | Inhibition (Rattus norvegicus [6]) [%] | Inhibition (Rattus norvegicus [7]) [%]
-2.44 | CC(=O)C1=C(O)C(=C(C)Nc2cc(NC(=O)[C@H](O)CO)cc(NC(=O)[C@H](O)CO)c2)C(=O)OC1=O | 300 |  |  |  |  | 
-2.44 | CC(=O)c1c(O)c(/C(C)=N/c2cc(NC(=O)C(O)CO)cc(NC(=O)C(O)CO)c2)c(O)oc1=O (stereo not given) | 60 | 25 |  | 16 |  | 
-2.44 | CC(=O)C1=C(O)C(=C(C)Nc2cc(NC(=O)[C@@H](O)CO)cc(NC(=O)[C@@H](O)CO)c2)C(=O)OC1=O | 30 | 40 | 63 |  | 79 | 

Continued, compound first:

Compound | logP [1] | ED50 (Rattus norvegicus [2]) [mg/kg] | Inhibition (Rattus norvegicus [3]) [%] | Inhibition (Rattus norvegicus [4]) [%] | Inhibition (Rattus norvegicus [5]) [%] | Inhibition (Rattus norvegicus [6]) [%] | Inhibition (Rattus norvegicus [7]) [%]
CC(=O)c1c(O)c(/C(C)=N/c2cc(NC(=O)C(CO)CO)cc(NC(=O)C(CO)CO)c2)c(O)oc1=O | -2.43 | 30 | 31 | 41 | 12 |  | 
CC(=O)c1c(O)c(/C(C)=N/c2cc(NC(=O)CO)cc(NC(=O)CO)c2)c(O)oc1=O | -0.32 | 30 | 15 |  |  |  | 
O=C([O-])c1cc(=O)c2c(OCC(O)COc3cccc4oc(C(=O)[O-])cc(=O)c34)cccc2o1.[Na+].[Na+] [CROMOLYN SODIUM] |  |  |  |  |  |  | 0
